ChEMBL document CHEMBL3244303, “Synthesis of spiro[isobenzofuran-1(3H),4'-piperidines] as potential central nervous system agents. 5. Conformationally mobile analogues derived by furan ring opening” (J Med Chem, 1979)

Tests used:
Mus musculus = assay: Antidepressant activity in ip dosed CD1 mouse assessed as inhibition of tetrabenazine methanesulfonate-induced reserpine like behavior administered 30 mins before tetrabenazine methanesulfonate challenge measured after 30 mins; assay type: functional
Method in brief: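 Male CD-1 mice, groups of five, given test compound ip; tetrabenazine methanesulfonate 40 mg/kg ip 30 min later; after a further 30 min mice placed in individual containers and ptosis scored on a three-point scale (eyes closed = 2).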

Transporter = Transporter (Rattus norvegicus, UniProt Q63380); assay: Inhibition of NET-mediated norepinephrine uptake in rat brain synaptosomes; assay type: subcellular
Sequence of Transporter (Q63380 whole entry): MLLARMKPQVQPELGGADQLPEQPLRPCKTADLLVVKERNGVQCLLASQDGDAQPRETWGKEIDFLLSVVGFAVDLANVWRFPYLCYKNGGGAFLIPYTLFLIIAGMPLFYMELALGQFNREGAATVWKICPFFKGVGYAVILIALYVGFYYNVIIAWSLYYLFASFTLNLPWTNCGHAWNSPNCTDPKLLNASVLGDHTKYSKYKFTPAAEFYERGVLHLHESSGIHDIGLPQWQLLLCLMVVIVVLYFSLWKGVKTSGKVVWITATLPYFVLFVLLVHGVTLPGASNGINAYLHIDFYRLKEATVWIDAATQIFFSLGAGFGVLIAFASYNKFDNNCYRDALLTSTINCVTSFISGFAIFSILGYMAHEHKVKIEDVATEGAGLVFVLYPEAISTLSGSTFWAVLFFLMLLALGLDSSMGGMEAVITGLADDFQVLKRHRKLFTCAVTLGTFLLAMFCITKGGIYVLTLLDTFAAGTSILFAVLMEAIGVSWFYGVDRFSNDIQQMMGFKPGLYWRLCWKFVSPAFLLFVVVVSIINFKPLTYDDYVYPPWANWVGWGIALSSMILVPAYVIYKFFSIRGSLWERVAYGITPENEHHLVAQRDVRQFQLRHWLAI

| SMILES | ED50 (Mus musculus) | IC50 (Transporter) |
| --- | --- | --- |
| Br.CN1CCC(c2ccccc2Cc2ccc(F)cc2)CC1 | 4.9 mg/kg |  |
| Br.COc1ccc(Cc2ccccc2C2CCN(C)CC2)cc1 | > 20 mg/kg |  |
| CN1CCC(c2ccccc2Cc2ccc(O)cc2)CC1 | > 20 mg/kg |  |
| Br.c1ccc(CCN2CCC(c3ccccc3Cc3ccccc3)CC2)cc1 | 10.8 mg/kg |  |
| Br.Fc1ccc(Cc2ccccc2C2CCNCC2)cc1 | 1.5 mg/kg |  |
| COc1ccc(Cc2ccccc2C2CCNCC2)cc1.Cl | 7.1 mg/kg |  |
| Oc1ccc(Cc2ccccc2C2CCNCC2)cc1 | 1.2 mg/kg |  |
| ON1CCC(c2ccccc2Cc2ccccc2)CC1 | 7.3 mg/kg |  |
| O=C(Oc1ccccc1)N1CCC(c2ccccc2Cc2ccccc2)CC1 | > 20 mg/kg |  |
| CN1CCC(O)(c2ccccc2Cc2ccccc2)CC1 | 18 mg/kg |  |
| CN1CCC(O)(c2cccc(Cc3ccccc3)c2)CC1 | > 20 mg/kg |  |
| CN1CCC(O)(c2ccc(Cc3ccccc3)cc2)CC1 | > 20 mg/kg |  |
| COc1ccc(Cc2ccccc2C2(O)CCN(C)CC2)cc1 | > 20 mg/kg |  |
| Cl.OC1(c2ccccc2Cc2ccccc2)CCN(Cc2ccccc2)CC1 | > 20 mg/kg |  |
| OC1(c2ccccc2Cc2ccccc2)CCN(CCc2ccccc2)CC1 | > 20 mg/kg |  |
| CC(=O)OC1(c2ccccc2Cc2ccccc2)CCN(C)CC1.Cl | > 20 mg/kg |  |
| CC(=O)OC1(c2cccc(Cc3ccccc3)c2)CCN(C)CC1.Cl | > 20 mg/kg |  |

| SMILES | ED50 (Mus musculus) | IC50 (Transporter) |
| --- | --- | --- |
| CC(=O)OC1(c2ccccc2Cc2ccccc2)CCN(Cc2ccccc2)CC1.Cl | > 20 mg/kg |  |
| COC1(c2ccccc2Cc2ccccc2)CCN(C)CC1.Cl | > 20 mg/kg |  |
| COC1(c2ccccc2Cc2ccccc2)CCNCC1 | 7.8 mg/kg |  |
| Br.CN1CC=C(c2cccc(Cc3ccccc3)c2)CC1 | > 20 mg/kg |  |
| Br.CN1CC=C(c2ccc(Cc3ccccc3)cc2)CC1 | > 20 mg/kg |  |
| Br.COc1ccc(Cc2ccccc2C2=CCN(C)CC2)cc1 | > 20 mg/kg |  |
| C1=C(c2ccccc2Cc2ccccc2)CCN(Cc2ccccc2)C1.Cl | > 20 mg/kg |  |
| C1=C(c2ccccc2Cc2ccccc2)CCN(CCc2ccccc2)C1 | > 20 mg/kg |  |
| Cl.c1ccc(COC2(c3ccccc3)CCNCC2)cc1 | 10.1 mg/kg |  |
| Cl.c1ccc(COC2(c3ccccc3)CCN(CC3CC3)CC2)cc1 | 6.3 mg/kg |  |
| CCOC(=O)N1CCC(OCc2ccccc2)(c2ccccc2)CC1 | > 20 mg/kg |  |
| CN1CCC(OCc2ccccc2)(c2ccccc2)CC1.Cl | 6.2 mg/kg |  |
| c1ccc(CCN2CCC(OCc3ccccc3)(c3ccccc3)CC2)cc1 | > 20 mg/kg |  |
| c1ccc(C2OC3(CCNCC3)c3ccccc32)cc1 (centres undefined) |  | 10 nM |
| CN(C)CCC=C1c2ccccc2CCc2ccccc21 [AMITRIPTYLINE] | 1.9 mg/kg |  |
| CNCCCN1c2ccccc2CCc2ccccc21 [DESIPRAMINE] | 0.8 mg/kg |  |
| CN(C)CCCN1c2ccccc2CCc2ccccc21 [IMIPRAMINE] | 1.3 mg/kg |  |
